Fewer inactive variants are shown than the library holds.
B1: tRNA (parent)
chain: GUUCCGUUGGCGUAAUGGUAACGCGUCUCCCUCCUAAGGAGAAGACUGCGGGUUCGAGUCCCGUACGGAACG

Variants of: B1
Experiment: yeast fitness relative to wild type (ratio to wild type); higher = fitter; tRNA-Arg(CCU), competitive growth, 37 C, YPD
Summary of the method: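 Start and end populations of a pooled competition were compared by 100-nucleotide paired-end sequencing of gene amplicons. The Saccharomyces cerevisiae strains carried tRNA-Arg(CCU) gene variants at the native genomic locus, synthesised with a 3% per-site mutation rate at 69 sites, and competed in YPD at 37°C for 24 hours in six parallel replicates. Darwinian fitness relative to wild type was based on the change in genotype frequencies. Genotypes required ≥ 100 starting reads, and estimates < 0.5 were set to 0.5.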

| Variant | yeast fitness |
| --- | --- |
| C5U C55A G68C | ≤ 0.5 |
| C5U C55G | 0.676 |
| C5U C55U G56C | 0.746 |
| C5U C55U G56C C62U | 0.932 |
| C5U C55U G67C | ≤ 0.5 |
| C5U C60A | 0.585 |
| C5U C60A C62G | ≤ 0.5 |
| C5U C60G | 0.627 |
| C5U C61A C66A | ≤ 0.5 |
| C5U C61G | 0.771 |
| C5U C61U | 0.971 |
| C5U C62A | 0.649 |
| C5U C62G | 0.702 |
| C5U C62G G63C A65U | ≤ 0.5 |
| C5U C66G G68C | 0.541 |
| C5U C66U | 0.877 |
| C5U G6A A15U C31U U32C G67C | ≤ 0.5 |
| C5U G6A C22U G25C | ≤ 0.5 |
| C5U G6A C31G G50C U54C | ≤ 0.5 |
| C5U G6A G44C G63A | ≤ 0.5 |
| C5U G6A U35C A36U G38A C46A U54C | ≤ 0.5 |
| C5U G6C A14G | ≤ 0.5 |
| C5U G6C A20U A45U | ≤ 0.5 |
| C5U G6C A21C A42U C46U C66U | ≤ 0.5 |

| Variant | yeast fitness |
| --- | --- |
| C5U G6C A36C G48C C62U | 0.546 |
| C5U G6C G39A A45U C46G A57C | ≤ 0.5 |
| C5U G6C U19C G25C U28G C62A | 0.747 |
| C5U G6U C11U A15G G48C | ≤ 0.5 |
| C5U G9A A20G | 0.663 |
| C5U G9A A21G C55U | ≤ 0.5 |
| C5U G9A A21G U53A | ≤ 0.5 |
| C5U G9A A43C | 0.653 |
| C5U G9A A65G | 0.736 |
| C5U G9A C31A A57C C66A A69U | ≤ 0.5 |
| C5U G9A C34A | 0.704 |
| C5U G9A C34U C46G C49U | 0.513 |
| C5U G9A C61U | 0.732 |
| C5U G9A C62U | 0.995 |
| C5U G9A G10C G12A G25A C33G G39A | ≤ 0.5 |
| C5U G9A G51C G52C | ≤ 0.5 |
| C5U G9A G67A | 1.05 |
| C5U G9A U13A | 0.882 |
| C5U G9A U13A A36C G50C | ≤ 0.5 |
| C5U G9A U26C G67U | ≤ 0.5 |
| C5U G9C A15C G38C C49G G68C | ≤ 0.5 |
| C5U G9C A36U C60G | ≤ 0.5 |
| C5U G9C A42G | 0.626 |
| C5U G9C C11G C24A U26G G68A A69C | ≤ 0.5 |

| Variant | yeast fitness |
| --- | --- |
| C5U G9C U64A | 0.577 |
| C5U G10A A20C G41A C46G G48A U54C C55U A70C | 0.647 |
| C5U G10A A20G A36U A43C | ≤ 0.5 |
| C5U G10A A21G | 0.59 |
| C5U G10A A21G A40U | ≤ 0.5 |
| C5U G10A A36G G44C | ≤ 0.5 |
| C5U G10A A40C G50A | ≤ 0.5 |
| C5U G10A A69G | ≤ 0.5 |
| C5U G10A C22U A40G G56C C66A | ≤ 0.5 |
| C5U G10A C27G | ≤ 0.5 |
| C5U G10A C27G A57G | 0.541 |
| C5U G10A C27G U35G G44A | ≤ 0.5 |
| C5U G10A C34U G68U A69U | 0.505 |
| C5U G10A C46A | ≤ 0.5 |
| C5U G10A C62G C66G | ≤ 0.5 |
| C5U G10A G38C | ≤ 0.5 |
| C5U G10A G68C | ≤ 0.5 |
| C5U G10A U54C A57G | ≤ 0.5 |
| C5U G10C A14G C46G C62U | 0.593 |
| C5U G10C A15G C29G A40C A43U U47A C60A | ≤ 0.5 |
| C5U G10C A21U C22U C24U U32C C46U C61G | ≤ 0.5 |
| C5U G10C A21U C22U C27U U32C C46U C61G | ≤ 0.5 |
| C5U G10C A21U C22U U32C C46U | ≤ 0.5 |
| C5U G10C A21U C22U U32C C46U C61G | ≤ 0.5 |

| Variant | yeast fitness |
| --- | --- |
| C5U G10C C27G U28C G39C C46G | 0.606 |
| C5U G10C C30A A36U A42C U64A C66G A69U | ≤ 0.5 |
| C5U G10C C30U | ≤ 0.5 |
| C5U G10C C33U C46G | ≤ 0.5 |
| C5U G10C C34A A57U G67C | ≤ 0.5 |
| C5U G10C G39C G51A | ≤ 0.5 |
| C5U G12A A14G A57U | ≤ 0.5 |
| C5U G12A A15U G63A A70U | ≤ 0.5 |
| C5U G12A A40U A45G C60A | ≤ 0.5 |
| C5U G12A C22U C33U | ≤ 0.5 |
| C5U G12A C49U | 0.612 |
| C5U G12A G52C A70U | ≤ 0.5 |
| C5U G12A U47G C49U G68C | ≤ 0.5 |
| C5U G12C A21C C24A G41C G50A U53A | ≤ 0.5 |
| C5U G12C A21C C24A G41C U53A | ≤ 0.5 |
| C5U G12C A40C G56C | ≤ 0.5 |
| C5U G12C A43G G56A | ≤ 0.5 |
| C5U G12C U19A | ≤ 0.5 |
| C5U G12C U28A | 0.545 |
| C5U G17A A20G C55A G67A A70G | ≤ 0.5 |
| C5U G17A A21G A37G G39C G44C C46A U54C A65C | ≤ 0.5 |
| C5U G17A A36U U47A | ≤ 0.5 |
| C5U G17A C29U G52C C55G | ≤ 0.5 |
| C5U G17A C29U G52C C55G A69U | ≤ 0.5 |

| Variant | yeast fitness |
| --- | --- |
| C5U G17A C33A C49U C66U | ≤ 0.5 |
| C5U G17A C46U G58A G63A U64A | ≤ 0.5 |
| C5U G17A C49G C60A | ≤ 0.5 |
| C5U G17A C55A G67A A70G | ≤ 0.5 |
| C5U G17C | 0.721 |
| C5U G17C A43C C49G | ≤ 0.5 |
| C5U G17C C24G G38C U54C | ≤ 0.5 |
| C5U G17C C30A A57C | ≤ 0.5 |
| C5U G17C C30G | ≤ 0.5 |
| C5U G17C C30G C55G | ≤ 0.5 |
| C5U G17C C30G U59A | ≤ 0.5 |
| C5U G17C C46A | 0.556 |
| C5U G17C G18C C60G C61G | ≤ 0.5 |
| C5U G17C G52A | 0.61 |
| C5U G17C U26G | 0.511 |
| C5U G17C U26G G67A | 0.565 |
| C5U G17U A70U | ≤ 0.5 |
| C5U G18C | 0.721 |
| C5U G18C A45U | ≤ 0.5 |
| C5U G18C A65U | 0.601 |
| C5U G18C C22A U54A A65G | ≤ 0.5 |
| C5U G18C C22U G50A G52C | ≤ 0.5 |
| C5U G18C C61U | 0.565 |
| C5U G18C U28C G63A | ≤ 0.5 |

| Variant | yeast fitness |
| --- | --- |
| C5U G23A | 0.742 |
| C5U G23A A36G | 0.618 |
| C5U G23A C27G C31G G50C G58C | 0.557 |
| C5U G23A C31U A65G | ≤ 0.5 |
| C5U G23A C46G C49G | ≤ 0.5 |
| C5U G23A C62G | 0.538 |
| C5U G23A U35A | ≤ 0.5 |
| C5U G23C | 0.644 |
| C5U G23C A69C | ≤ 0.5 |
| C5U G25A | 0.891 |
| C5U G25A A37U A40C C61A | ≤ 0.5 |
| C5U G25A A40C | ≤ 0.5 |
| C5U G25A A69C | 0.728 |
| C5U G25A A70C | 0.796 |
| C5U G25A G51C G56C A69U | ≤ 0.5 |
| C5U G25C | 0.997 |
| C5U G25C A42U C62G | ≤ 0.5 |
| C5U G25C C27G | ≤ 0.5 |
| C5U G25C C49A G56C C62G | ≤ 0.5 |
| C5U G38A | 1.03 |
| C5U G38A A42G | 0.605 |
| C5U G38C A42C G63A | ≤ 0.5 |
| C5U G38C C46U C60U | ≤ 0.5 |
| C5U G38C G39C A40G G44A C46G G52A U59G | ≤ 0.5 |

| Variant | yeast fitness |
| --- | --- |
| C5U G39A A57C | 0.656 |
| C5U G39A A69C | 0.647 |
| C5U G39A C55U | 0.614 |
| C5U G39A G51U G58C | ≤ 0.5 |
| C5U G39C U59A C60G | ≤ 0.5 |
| C5U G41A A42C G50C A70G | 0.535 |
| C5U G41A A70C | 0.695 |
| C5U G41A C46A U47C | 0.568 |
| C5U G41A C49U A65G C66U | ≤ 0.5 |
| C5U G41A G56C C62G G68C | ≤ 0.5 |
| C5U G44A G68A | 0.522 |
| C5U G44C | 1.01 |
| C5U G44C C49U U64G G67A | 0.51 |
| C5U G44C G63C | 0.686 |
| C5U G44C U47C | 0.807 |
| C5U G44C U54C | 0.637 |
| C5U G48A G50A C55U A65C | ≤ 0.5 |
| C5U G48C | 0.853 |
| C5U G48U A70C | 0.707 |
| C5U G50A | 0.888 |
| C5U G50C G51C G56C A69U | ≤ 0.5 |
| C5U G51A | 0.798 |
| C5U G51A A57U | ≤ 0.5 |
